# Activity calls are given as the source filed them. No cut-off for these calls is given here.
# Legend:
# [1] = biological target: Phosphatidylinositol 4,5-bisphosphate 3-kinase catalytic subunit alpha isoform (Homo sapiens) (UniProt P42336); details: SK-OV-3, 1 to 1000 nM
# SK-OV-3 = experiment: Growth inhibition of human SKOV3 cells assessed as cell viability after 96 hrs by Cell Titre Glo assay; assay type: functional; details: SK-OV-3, 96 h
# [2] = biological target: Phosphatidylinositol 4,5-bisphosphate 3-kinase catalytic subunit alpha isoform (Homo sapiens) (UniProt P42336); details: SK-OV-3, 500 nM
# MCF7 = experiment: Growth inhibition of human MCF7 cells assessed as cell viability after 96 hrs by Cell Titre Glo assay; assay type: functional; details: MCF7, 96 h
# [3] = biological target: T1, Phosphatidylinositol 4,5-bisphosphate 3-kinase catalytic subunit beta isoform (Homo sapiens, UniProt P42338); experiment: Inhibition of PI3Kbeta (unknown origin) by HTRF assay
# How it was run: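 PI3Kβ tested in a 10-concentration curve, 3-fold serial dilution starting at 1 μM, at 10 μM ATP. Substrate phosphatidylinositol 4,5-bisphosphate, HTRF read-out. Value reported as apparent IC50 from an end-point assay.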
# Sphingosine kinase 2 = biological target: T2, Sphingosine kinase 2 (Homo sapiens, UniProt Q9NRA0); experiment: Inhibition of SPHK2 (unknown origin) by ADP-GLO assay
# T2 sequence (Q9NRA0 whole entry): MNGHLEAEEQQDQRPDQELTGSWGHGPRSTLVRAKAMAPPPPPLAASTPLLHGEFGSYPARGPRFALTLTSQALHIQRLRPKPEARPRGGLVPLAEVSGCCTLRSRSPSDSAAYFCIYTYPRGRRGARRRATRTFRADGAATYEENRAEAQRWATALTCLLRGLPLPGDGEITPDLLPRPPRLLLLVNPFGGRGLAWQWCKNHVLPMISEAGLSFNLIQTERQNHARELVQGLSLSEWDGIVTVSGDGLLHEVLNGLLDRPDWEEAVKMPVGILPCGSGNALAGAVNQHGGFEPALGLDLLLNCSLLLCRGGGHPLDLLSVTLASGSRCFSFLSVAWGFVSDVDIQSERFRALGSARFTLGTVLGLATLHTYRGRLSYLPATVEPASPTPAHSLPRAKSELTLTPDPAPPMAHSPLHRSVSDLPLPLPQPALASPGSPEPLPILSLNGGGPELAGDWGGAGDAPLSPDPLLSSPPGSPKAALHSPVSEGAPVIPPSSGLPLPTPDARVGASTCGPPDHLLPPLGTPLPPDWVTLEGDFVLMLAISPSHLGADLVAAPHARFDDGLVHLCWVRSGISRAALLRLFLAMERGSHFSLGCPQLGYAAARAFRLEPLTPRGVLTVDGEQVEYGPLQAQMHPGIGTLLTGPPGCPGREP
# How it was run: (§1)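 Reaction Biology panel using ADP-Glo format at 10 μM ATP. Substrate was sphingosine for SPHK1 and SPHK2, and phosphatidylinositol for the other enzymes.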
# [4] = biological target: Phosphatidylinositol 4,5-bisphosphate 3-kinase catalytic subunit alpha isoform (Homo sapiens) (UniProt P42336); details: SK-OV-3, 500 nM; remark: listed apart in the source
# [5] = biological target: T3, Phosphatidylinositol 4,5-bisphosphate 3-kinase catalytic subunit delta isoform (Homo sapiens, UniProt O00329); experiment: Inhibition of PI3Kdelta (unknown origin) by HTRF assay
# T3 sequence (O00329 whole entry): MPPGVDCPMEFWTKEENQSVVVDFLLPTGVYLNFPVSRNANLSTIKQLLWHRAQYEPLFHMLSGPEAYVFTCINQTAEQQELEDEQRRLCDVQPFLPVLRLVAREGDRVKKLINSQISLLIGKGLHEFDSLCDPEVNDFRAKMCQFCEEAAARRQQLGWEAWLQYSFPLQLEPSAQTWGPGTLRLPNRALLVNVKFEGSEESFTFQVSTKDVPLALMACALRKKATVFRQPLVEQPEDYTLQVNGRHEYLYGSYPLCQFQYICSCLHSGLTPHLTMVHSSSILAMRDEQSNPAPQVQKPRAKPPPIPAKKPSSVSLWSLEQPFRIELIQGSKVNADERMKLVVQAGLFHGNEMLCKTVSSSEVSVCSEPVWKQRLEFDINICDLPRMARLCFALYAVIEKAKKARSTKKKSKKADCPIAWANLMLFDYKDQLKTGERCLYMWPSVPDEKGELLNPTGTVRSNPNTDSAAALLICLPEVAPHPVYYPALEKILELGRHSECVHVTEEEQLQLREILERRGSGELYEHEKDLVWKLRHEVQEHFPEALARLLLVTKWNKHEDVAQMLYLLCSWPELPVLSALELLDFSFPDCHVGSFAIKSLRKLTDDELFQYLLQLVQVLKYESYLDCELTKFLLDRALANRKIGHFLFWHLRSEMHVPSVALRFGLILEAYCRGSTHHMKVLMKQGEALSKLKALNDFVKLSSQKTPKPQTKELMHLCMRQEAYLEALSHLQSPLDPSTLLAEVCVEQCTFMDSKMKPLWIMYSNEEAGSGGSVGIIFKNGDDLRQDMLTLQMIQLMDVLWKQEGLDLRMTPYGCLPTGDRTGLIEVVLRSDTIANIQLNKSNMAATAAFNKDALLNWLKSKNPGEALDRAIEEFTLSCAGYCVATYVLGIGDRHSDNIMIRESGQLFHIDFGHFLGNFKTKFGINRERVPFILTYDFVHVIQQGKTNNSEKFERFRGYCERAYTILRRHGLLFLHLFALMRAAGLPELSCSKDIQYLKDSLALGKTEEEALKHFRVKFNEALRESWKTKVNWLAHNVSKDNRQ
# Mus musculus [6] = experiment: In vivo inhibition of PI3Kalpha in nude nu/nu mouse assessed as free P110alpha levels at 100 mg/kg, ip qd administered for 5 consecutive days measured 1 to 4 hrs post last dose by immunoblot method; assay type: functional, organism-based; set-up: dose 100 mg/kg
# How it was run: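 Female nu/nu mice (n = 3/group) dosed ip at 100 mg/kg once daily for 5 days. Spleens harvested 1, 4 and 24 h after the last dose and homogenized. Lysate (150 μg protein) incubated with a biotinylated covalent probe at 1 μM for 1 h at RT, then immunoprecipitated with anti-p110α overnight at 4 °C. Immunoblot: streptavidin signal normalized to total p110α, expressed as % of vehicle.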
# [7] = biological target: Phosphatidylinositol 4-kinase alpha (Homo sapiens, UniProt P42356); experiment: Inhibition of PI4Kalpha (unknown origin) by ADP-GLO assay
# Phosphatidylinositol 4-kinase alpha, sequence (P42356 whole entry): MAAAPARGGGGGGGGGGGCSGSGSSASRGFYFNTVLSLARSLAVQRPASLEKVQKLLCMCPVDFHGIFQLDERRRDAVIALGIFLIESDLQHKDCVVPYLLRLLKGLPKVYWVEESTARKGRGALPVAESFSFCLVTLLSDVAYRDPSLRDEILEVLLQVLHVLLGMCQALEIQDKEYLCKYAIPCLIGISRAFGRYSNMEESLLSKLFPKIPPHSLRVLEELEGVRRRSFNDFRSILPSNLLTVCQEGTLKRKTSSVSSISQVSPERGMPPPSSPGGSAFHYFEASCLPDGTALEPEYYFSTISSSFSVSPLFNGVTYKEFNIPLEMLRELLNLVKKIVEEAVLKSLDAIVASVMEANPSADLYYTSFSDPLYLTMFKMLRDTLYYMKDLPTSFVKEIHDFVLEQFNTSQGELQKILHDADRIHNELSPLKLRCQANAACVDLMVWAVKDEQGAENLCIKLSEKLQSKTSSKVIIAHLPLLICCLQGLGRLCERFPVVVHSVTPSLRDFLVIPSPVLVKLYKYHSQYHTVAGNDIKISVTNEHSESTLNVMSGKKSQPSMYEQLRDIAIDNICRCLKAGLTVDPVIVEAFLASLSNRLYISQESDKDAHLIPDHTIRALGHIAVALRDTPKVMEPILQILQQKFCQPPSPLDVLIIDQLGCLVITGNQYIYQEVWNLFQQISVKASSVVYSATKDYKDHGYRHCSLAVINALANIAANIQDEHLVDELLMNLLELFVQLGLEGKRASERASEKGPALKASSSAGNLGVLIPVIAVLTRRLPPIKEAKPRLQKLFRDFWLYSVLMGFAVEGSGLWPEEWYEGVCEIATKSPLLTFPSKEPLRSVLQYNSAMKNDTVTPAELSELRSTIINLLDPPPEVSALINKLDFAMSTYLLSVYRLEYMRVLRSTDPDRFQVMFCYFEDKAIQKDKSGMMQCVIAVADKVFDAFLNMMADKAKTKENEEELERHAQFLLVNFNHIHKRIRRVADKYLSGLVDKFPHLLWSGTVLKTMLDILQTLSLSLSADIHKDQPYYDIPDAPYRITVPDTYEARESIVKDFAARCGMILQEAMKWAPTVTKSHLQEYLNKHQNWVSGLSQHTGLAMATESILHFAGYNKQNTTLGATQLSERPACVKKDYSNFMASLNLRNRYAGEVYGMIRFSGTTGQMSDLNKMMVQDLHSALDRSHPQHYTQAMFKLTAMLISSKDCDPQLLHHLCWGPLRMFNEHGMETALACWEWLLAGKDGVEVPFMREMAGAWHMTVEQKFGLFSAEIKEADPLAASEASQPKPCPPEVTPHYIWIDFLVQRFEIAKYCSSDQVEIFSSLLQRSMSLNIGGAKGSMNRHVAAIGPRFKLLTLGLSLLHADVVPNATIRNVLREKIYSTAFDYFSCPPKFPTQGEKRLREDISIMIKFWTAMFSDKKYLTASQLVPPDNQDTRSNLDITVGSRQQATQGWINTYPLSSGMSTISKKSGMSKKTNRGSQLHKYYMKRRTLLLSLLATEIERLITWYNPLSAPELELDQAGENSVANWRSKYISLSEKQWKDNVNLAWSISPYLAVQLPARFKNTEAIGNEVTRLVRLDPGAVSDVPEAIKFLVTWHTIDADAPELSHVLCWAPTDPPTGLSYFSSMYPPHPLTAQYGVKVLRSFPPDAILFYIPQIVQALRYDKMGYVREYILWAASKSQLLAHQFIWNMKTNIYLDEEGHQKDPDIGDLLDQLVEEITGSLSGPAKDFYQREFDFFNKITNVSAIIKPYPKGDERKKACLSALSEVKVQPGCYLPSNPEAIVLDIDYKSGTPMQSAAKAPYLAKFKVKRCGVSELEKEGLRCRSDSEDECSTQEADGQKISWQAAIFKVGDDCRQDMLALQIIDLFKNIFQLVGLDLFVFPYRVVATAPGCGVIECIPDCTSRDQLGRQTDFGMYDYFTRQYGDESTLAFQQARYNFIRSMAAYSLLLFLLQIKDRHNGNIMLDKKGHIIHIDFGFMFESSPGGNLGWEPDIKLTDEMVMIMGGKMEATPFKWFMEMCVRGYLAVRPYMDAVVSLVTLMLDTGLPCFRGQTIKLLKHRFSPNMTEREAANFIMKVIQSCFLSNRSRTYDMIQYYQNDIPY
# How it was run: as §1
# [8] = biological target: Phosphatidylinositol 3-kinase catalytic subunit type 3 (Homo sapiens, UniProt Q8NEB9); experiment: Inhibition of PI3KC3 (unknown origin) by ADP-GLO assay
# How it was run: as §1
# [9] = biological target: Phosphatidylinositol 4-phosphate 3-kinase C2 domain-containing subunit alpha (Homo sapiens, UniProt O00443); experiment: Inhibition of PI3KC2A (unknown origin) by ADP-GLO assay
# How it was run: as §1
# Plasma = experiment: Plasma protein binding in human albumin-depleted plasma after 1 to 3 hrs by MALDI TOF/TOF mass spectrometry; assay type: ADME, cell-free
# How it was run: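 Human plasma albumin-depleted, not fully, and diluted to 1 mg/mL. A 10 mM DMSO compound stock diluted 1:10 into it; incubated at 37 °C for 1 or 3 h. Samples desalted on C4 tips and analysed by MALDI TOF/TOF (sinapinic acid matrix, ovalbumin internal standard) for mass shifts.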
# [10] = biological target: T1, Phosphatidylinositol 4,5-bisphosphate 3-kinase catalytic subunit beta isoform; experiment: Binding affinity to human PI3Kbeta after 1 hr by MALDI TOF/TOF mass spectrometry
# How it was run: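 Compound incubated with recombinant PI3K isoform enzyme at a 10:1 compound-to-enzyme molar ratio, room temperature, 1 h; covalent adduct formation read by mass spectrometry.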
# Mus musculus [11] = experiment: In vivo inhibition of PI3Kalpha in nude nu/nu mouse spleen assessed as inhibition of Akt Ser473 phosphorylation at 100 mg/kg, ip qd administered for 5 consecutive days measured 1 to 4 hrs post last dose by immunoblotting method; assay type: functional, organism-based; set-up: dose 100 mg/kg
# How it was run: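 Female nu/nu mice (n = 3/group) dosed ip at 100 mg/kg once daily for 5 days. Spleens collected 1, 4 and 24 h post last dose, frozen, then homogenized in extraction buffer with protease and phosphatase inhibitors. Lysates immunoblotted for P-Akt Ser473.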
# [12] = biological target: Phosphatidylinositol 4,5-bisphosphate 3-kinase catalytic subunit gamma isoform (Homo sapiens, UniProt P48736); experiment: Inhibition of PI3Kgamma (unknown origin) by HTRF assay
# Phosphatidylinositol 4,5-bisphosphate 3-kinase catalytic subunit gamma isoform, sequence (P48736 whole entry, canonical isoform): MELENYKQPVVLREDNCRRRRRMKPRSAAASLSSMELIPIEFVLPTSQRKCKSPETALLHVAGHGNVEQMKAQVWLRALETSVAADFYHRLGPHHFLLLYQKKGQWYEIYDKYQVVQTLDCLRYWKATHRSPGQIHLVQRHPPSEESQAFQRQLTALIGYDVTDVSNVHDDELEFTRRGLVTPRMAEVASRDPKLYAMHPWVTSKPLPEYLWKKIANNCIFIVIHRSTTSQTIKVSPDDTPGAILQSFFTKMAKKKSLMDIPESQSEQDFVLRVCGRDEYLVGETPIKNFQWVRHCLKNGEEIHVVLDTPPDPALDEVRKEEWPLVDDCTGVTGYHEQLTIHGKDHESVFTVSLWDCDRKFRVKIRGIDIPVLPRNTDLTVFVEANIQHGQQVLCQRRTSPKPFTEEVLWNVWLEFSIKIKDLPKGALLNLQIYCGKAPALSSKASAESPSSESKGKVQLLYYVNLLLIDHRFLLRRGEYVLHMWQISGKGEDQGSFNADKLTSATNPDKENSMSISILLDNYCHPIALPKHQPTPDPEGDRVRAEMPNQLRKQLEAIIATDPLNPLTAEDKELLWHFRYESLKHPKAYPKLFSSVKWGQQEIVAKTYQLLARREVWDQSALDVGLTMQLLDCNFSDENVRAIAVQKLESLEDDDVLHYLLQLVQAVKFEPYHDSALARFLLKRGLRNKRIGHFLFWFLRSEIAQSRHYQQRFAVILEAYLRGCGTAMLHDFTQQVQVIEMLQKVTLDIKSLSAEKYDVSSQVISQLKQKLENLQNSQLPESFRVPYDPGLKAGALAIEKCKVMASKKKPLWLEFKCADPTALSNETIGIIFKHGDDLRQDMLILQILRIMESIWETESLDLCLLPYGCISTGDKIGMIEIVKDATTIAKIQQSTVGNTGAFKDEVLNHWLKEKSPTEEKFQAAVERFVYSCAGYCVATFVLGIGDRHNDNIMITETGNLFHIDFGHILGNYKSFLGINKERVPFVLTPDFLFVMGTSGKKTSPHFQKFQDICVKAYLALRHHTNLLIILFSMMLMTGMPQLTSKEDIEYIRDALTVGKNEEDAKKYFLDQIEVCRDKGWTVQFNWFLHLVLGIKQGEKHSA
# How it was run: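 Contract lab panel, end-point HTRF format with phosphatidylinositol 4,5-bisphosphate as substrate and 10 μM ATP. Ten-point curve, 3-fold serial dilutions starting at 1 μM. Reported as an apparent IC50 (IC50App).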
# [13] = biological target: Phosphatidylinositol 4-kinase beta (Homo sapiens, UniProt Q9UBF8); experiment: Inhibition of PI4Kbeta (unknown origin) by ADP-GLO assay
# Phosphatidylinositol 4-kinase beta, sequence (Q9UBF8 whole entry): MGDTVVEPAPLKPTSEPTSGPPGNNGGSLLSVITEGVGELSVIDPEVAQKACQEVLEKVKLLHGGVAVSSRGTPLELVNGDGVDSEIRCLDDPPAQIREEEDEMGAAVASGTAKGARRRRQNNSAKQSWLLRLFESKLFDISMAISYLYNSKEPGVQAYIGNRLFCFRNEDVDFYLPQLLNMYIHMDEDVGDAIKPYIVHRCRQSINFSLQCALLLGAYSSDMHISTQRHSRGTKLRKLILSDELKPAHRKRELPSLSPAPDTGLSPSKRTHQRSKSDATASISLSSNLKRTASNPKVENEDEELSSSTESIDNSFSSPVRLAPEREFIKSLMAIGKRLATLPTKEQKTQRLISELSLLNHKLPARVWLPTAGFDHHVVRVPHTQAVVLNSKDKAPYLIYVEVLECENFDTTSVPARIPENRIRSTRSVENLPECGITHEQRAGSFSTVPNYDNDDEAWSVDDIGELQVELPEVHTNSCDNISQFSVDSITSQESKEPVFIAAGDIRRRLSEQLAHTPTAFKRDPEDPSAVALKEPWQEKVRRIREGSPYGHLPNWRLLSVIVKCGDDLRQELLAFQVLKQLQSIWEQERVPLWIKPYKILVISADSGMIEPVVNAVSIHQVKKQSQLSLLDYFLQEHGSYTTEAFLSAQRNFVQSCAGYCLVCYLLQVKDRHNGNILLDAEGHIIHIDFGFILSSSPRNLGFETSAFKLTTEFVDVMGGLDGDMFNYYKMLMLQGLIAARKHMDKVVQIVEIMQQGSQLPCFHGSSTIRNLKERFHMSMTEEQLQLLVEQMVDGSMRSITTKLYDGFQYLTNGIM
# How it was run: as §1
# Sphingosine kinase 1 = Sphingosine kinase 1 (Homo sapiens, UniProt Q9NYA1); experiment: Inhibition of SPHK1 (unknown origin) by ADP-GLO assay
# How it was run: as §1
# Phosphatidylinositol 4,5-bisphosphate 3-kinase catalytic subunit alpha isoform (Homo sapiens), sequence (P42336 whole entry, canonical isoform): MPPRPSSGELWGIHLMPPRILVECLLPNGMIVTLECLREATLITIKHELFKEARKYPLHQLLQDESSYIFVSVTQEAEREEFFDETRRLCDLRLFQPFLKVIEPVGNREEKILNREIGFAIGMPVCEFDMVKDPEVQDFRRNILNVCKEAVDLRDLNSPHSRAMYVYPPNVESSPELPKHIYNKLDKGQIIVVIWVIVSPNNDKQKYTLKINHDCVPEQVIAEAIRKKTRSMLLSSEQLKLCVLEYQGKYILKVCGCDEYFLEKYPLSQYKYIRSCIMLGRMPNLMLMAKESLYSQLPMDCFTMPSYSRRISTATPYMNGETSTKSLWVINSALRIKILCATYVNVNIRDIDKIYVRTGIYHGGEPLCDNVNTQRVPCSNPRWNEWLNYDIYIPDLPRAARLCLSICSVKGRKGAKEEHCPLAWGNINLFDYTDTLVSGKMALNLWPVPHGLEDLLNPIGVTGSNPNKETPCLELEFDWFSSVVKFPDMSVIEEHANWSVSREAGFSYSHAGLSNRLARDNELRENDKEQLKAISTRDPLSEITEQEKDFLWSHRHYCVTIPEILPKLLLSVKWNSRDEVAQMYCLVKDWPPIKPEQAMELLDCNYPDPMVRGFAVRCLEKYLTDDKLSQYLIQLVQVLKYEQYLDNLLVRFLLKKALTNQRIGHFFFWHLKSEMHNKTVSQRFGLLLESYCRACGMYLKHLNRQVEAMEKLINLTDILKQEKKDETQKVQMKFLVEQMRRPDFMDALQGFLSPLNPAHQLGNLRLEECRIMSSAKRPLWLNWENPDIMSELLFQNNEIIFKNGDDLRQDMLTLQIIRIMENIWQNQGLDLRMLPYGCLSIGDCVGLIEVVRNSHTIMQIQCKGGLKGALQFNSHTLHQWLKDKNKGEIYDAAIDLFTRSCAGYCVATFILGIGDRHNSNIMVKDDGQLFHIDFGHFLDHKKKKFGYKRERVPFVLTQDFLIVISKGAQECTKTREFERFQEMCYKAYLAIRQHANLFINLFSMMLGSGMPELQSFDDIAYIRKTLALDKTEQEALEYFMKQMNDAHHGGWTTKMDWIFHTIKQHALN
SMILES,inhibition [1],GI50 (SK-OV-3) [nM],inhibition [2],GI50 (MCF7) [nM],IC50 [3] [nM],IC50 (Sphingosine kinase 2) [nM],inhibition [4],IC50 [5] [µM],Activity (Mus musculus [6]),IC50 [7] [nM],IC50 [8] [nM],IC50 [9] [nM],PPB (Plasma),Activity [10],Activity (Mus musculus [11]),IC50 [12] [nM],IC50 [13] [nM],IC50 (Sphingosine kinase 1) [nM]
CS(=O)(=O)N1CCN(Cc2cc3nc(-c4cccc5[nH]ncc45)nc(N4CCOCC4)c3s2)CC1 [PICTILISIB],Active,148,inactive,70.2,–,–,–,–,–,–,–,–,–,–,–,–,–,–
CC(C)=CC(=O)CCC(=O)N1CCN(Cc2cc3nc(-c4cccc5[nH]ncc45)nc(N4CCOCC4)c3s2)CC1,–,77.6,–,54.7,166,> 1000,Active,3.02,Active,> 1000,> 1000,> 1000,Not Active,inactive,Active,240,> 1000,> 1000

# — ChEMBL document CHEMBL2311296, “Discovery of a potent and isoform-selective targeted covalent inhibitor of the lipid kinase PI3Kα” (J Med Chem, 2013)
